According to PMC6690761 (Bioorganic & medicinal chemistry letters, 2019):

Biological target: T1, murine PDS (Mus musculus, UniProt Q9R155)
T1 sequence (Q9R155 1-780): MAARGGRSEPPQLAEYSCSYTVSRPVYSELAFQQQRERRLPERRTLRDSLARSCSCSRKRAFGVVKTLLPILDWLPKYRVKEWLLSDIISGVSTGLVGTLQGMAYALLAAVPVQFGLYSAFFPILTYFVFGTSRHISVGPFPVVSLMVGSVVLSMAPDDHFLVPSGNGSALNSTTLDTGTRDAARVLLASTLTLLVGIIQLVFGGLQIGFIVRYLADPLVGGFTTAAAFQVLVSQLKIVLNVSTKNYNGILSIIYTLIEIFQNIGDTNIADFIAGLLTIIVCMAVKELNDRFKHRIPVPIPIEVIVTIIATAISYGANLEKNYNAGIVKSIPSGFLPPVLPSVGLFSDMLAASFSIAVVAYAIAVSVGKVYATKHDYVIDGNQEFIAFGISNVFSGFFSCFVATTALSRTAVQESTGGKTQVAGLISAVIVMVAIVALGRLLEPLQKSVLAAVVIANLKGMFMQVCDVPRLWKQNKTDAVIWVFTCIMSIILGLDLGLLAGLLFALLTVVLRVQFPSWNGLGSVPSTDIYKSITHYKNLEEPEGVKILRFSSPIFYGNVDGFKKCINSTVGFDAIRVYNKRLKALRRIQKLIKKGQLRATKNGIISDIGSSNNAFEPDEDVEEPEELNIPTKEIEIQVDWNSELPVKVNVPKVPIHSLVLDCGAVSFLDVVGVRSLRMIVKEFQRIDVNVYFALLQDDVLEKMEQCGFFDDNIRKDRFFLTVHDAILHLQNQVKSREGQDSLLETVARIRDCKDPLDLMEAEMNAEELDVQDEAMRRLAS
Experiment: functional cell-based assay of PDS-mediated Cl-/I- exchange
Details: Fischer rat thyroid cells expressing murine PDS
Method in brief: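 Fischer rat thyroid cells stably co-expressing murine pendrin and the halide-sensitive fluorescent protein EYFP-H148Q/I152L/F46L. Pendrin-mediated Cl–/I– exchange is followed through this halide-sensing fluorescent reporter. Inhibition is reported as IC50.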

Row | SMILES | PDS inhibition activity (in words)
1 | CCOC(=O)c1nn(C)c2c1CN(C(=O)Nc1ccc(Cl)cc1)CC2 [Compound 20] | minimal PDS inhibition activity
2 | Cn1nc(C(=O)O)c2c1CCN(C(=O)Nc1ccc(Cl)cc1)C2 [Compound 21] | minimal PDS inhibition activity
